pIC50: −log10 of the molar value.
How the values were obtained:
[1] = system: Mus musculus; assay: Antiobesity activity in B6.V/J ob/ob mouse assessed as change in lung weight at 50 mg/kg, po bid measured after 14 days (reference value: 0.143 +/- 0.013 g); assay type: functional
[2] = molecular target: 5-hydroxytryptamine receptor 7 (Homo sapiens, UniProt P34969); assay: Displacement of [3H]-LSD from human recombinant 5HT-7 receptor expressed in CHOK1 cell membranes after 120 mins; design: species or system CHO-K1
5-hydroxytryptamine receptor 7, sequence (P34969 whole entry): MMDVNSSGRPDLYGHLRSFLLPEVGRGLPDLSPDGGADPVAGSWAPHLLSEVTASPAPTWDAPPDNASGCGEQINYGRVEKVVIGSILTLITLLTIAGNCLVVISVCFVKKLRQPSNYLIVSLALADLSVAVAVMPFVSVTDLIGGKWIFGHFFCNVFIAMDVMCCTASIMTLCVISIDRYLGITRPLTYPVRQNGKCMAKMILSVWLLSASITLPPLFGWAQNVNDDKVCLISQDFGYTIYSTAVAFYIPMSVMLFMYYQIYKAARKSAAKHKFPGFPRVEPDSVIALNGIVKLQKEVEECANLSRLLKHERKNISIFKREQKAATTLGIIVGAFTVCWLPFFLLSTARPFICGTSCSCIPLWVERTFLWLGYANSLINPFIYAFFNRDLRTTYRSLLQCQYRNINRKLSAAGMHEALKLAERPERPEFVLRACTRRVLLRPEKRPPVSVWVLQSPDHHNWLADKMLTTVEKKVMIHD
In short: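 CHO-K1 membranes expressing human 5-HT7 incubated with 3 nM [3H]LSD for 120 min at 27 °C in 50 mM Tris-HCl pH 7.4, 10 mM MgSO4, 0.5 mM EDTA. Filtered on glass-fiber filters presoaked in 0.3% PEI. Methiothepin defined nonspecific binding.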

[3] = system: Mus musculus; assay: Antiobesity activity in B6.V/J ob/ob mouse assessed as change in liver weight at 5 mg/kg, po bid measured after 14 days (reference value: 3.396 +/- 0.162 g); assay type: functional
[4] = system: Mus musculus; assay: Antiobesity activity in B6.V/J ob/ob mouse assessed as inhibition of food intake at 50 mg/kg, ip measured up to 12 hrs relative to vehicle-treated control; assay type: functional; details: route intraperitoneal
In short: (§1)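 Male mice were acclimated 1 week at 23 ± 3 °C and 50 ± 20% humidity, then fasted 24 h. They were dosed once intraperitoneally with vehicle or compound: 50 mg/kg in C57BL/6, or 12.5, 25 or 50 mg/kg in B6.V-Lep^ob/J. Food intake was measured at 2, 6 and 12 h versus vehicle control.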

[5] = system: Mus musculus; assay: Antiobesity activity in B6.V/J ob/ob mouse assessed as inhibition of food intake at 25 mg/kg, ip measured up to 6 hrs relative to vehicle-treated control; assay type: functional; details: route intraperitoneal; in short: as §1
[6] = system: Mus musculus; assay: Antiobesity activity in B6.V/J ob/ob mouse assessed as change in spleen weight at 25 mg/kg, po bid measured after 14 days (reference value: 0.097 +/- 0.052 g); assay type: functional
[7] = system: Mus musculus; assay: Antiobesity activity in B6.V/J ob/ob mouse assessed as change in thymus weight at 5 mg/kg, po bid measured after 14 days (reference value: 0.029 +/- 0.006 g); assay type: functional
[8] = system: Mus musculus; assay: Antiobesity activity in B6.V/J ob/ob mouse assessed as change in liver weight at 50 mg/kg, po bid measured after 14 days (reference value: 3.396 +/- 0.162 g); assay type: functional
[9] = molecular target: T1, Alpha-1A adrenergic receptor (Homo sapiens, UniProt P35348); assay: Binding affinity to adrenergic alpha1A receptor (unknown origin)
T1 sequence (P35348 whole entry): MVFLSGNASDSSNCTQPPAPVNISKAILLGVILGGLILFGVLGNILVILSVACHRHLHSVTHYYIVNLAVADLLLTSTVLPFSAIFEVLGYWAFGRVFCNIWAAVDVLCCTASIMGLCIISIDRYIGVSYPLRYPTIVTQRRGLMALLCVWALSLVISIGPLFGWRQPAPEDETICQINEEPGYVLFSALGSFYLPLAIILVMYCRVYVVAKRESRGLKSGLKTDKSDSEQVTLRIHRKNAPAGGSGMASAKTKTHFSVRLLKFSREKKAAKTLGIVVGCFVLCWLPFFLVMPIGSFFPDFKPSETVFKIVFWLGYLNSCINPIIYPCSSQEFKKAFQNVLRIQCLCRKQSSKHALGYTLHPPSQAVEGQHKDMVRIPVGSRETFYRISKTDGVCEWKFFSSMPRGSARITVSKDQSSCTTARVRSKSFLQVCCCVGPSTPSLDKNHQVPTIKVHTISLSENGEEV

[10] = molecular target: 5-hydroxytryptamine receptor 2A (Homo sapiens, UniProt P28223); assay: Displacement of [3H]-ketanserin from human recombinant 5HT-2A receptor expressed in CHOK1 cell membranes after 60 mins; design: species or system CHO-K1
5-hydroxytryptamine receptor 2A, sequence (P28223 whole entry): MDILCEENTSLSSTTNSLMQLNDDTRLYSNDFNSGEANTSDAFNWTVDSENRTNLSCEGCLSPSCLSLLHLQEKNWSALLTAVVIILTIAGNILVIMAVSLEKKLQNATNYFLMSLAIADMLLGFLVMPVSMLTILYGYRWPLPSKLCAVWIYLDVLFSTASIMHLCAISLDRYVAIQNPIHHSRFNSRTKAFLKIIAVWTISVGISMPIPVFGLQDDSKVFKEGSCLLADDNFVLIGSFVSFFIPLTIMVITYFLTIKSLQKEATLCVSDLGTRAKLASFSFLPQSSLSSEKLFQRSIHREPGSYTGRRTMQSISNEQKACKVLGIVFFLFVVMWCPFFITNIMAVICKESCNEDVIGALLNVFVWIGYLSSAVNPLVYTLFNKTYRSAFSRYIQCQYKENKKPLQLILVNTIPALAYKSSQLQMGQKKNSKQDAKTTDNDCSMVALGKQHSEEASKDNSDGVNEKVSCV
In short: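 Buffer was 50 mM Tris-HCl pH 7.4 with 5 mM CaCl2 and 0.1% ascorbic acid. Test compound added at a range of concentrations.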

[11] = system: Mus musculus; assay: Antiobesity activity in B6.V/J ob/ob mouse assessed as change in kidney weight at 5 mg/kg, po bid measured after 14 days (reference value: 0.339 +/- 0.009 g); assay type: functional
[12] = Tmax in Sprague-Dawley rat at 10 mg/kg, po; assay type: ADME, organism-based; design: dose 10 mg/kg, route oral; details: in vivo
In short: (§2)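 Rats fasted 12 h, then dosed orally by gavage or by bolus tail-vein injection at 2 ml/kg. Compound given as a 5 mg/ml solution in N-methyl-2-pyrrolidone/Tween 80/water (1:2:7). Samples taken at various times (n = 5) and stored at −70 °C. Plasma deproteinized with acetonitrile containing carbamazepine internal standard, then quantified by LC-MS/MS.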

[13] = system: Mus musculus; assay: Antiobesity activity in B6.V/J ob/ob mouse assessed as inhibition of food intake at 50 mg/kg, ip measured up to 2 hrs relative to vehicle-treated control; assay type: functional; details: route intraperitoneal; in short: as §1
[14] = system: Mus musculus; assay: Antiobesity activity in B6.V/J ob/ob mouse assessed as change in heart weight at 25 mg/kg, po bid measured after 14 days (reference value: 0.150 +/- 0.003 g); assay type: functional
[15] = system: Mus musculus; assay: Antiobesity activity in B6.V/J ob/ob mouse assessed as inhibition of food intake at 25 mg/kg, ip measured up to 12 hrs relative to vehicle-treated control; assay type: functional; details: route intraperitoneal; in short: as §1
[16] = system: Mus musculus; assay: Antiobesity activity in B6.V/J ob/ob mouse assessed as change in gonadal adipose tissue weight at 25 mg/kg, po bid measured after 14 days (reference value: 3.599 +/- 0.155 g); assay type: functional
[17] = Terminal half life in Sprague-Dawley rat at 10 mg/kg, iv; assay type: ADME, organism-based; design: dose 10 mg/kg, route intravenous; details: in vivo, read-out: beta t1/2; in short: as §2
[18] = Drug uptake in Sprague-Dawley rat brain at 10 mg/kg, iv measured at 2 hrs; assay type: ADME, organism-based; design: dose 10 mg/kg, route intravenous; details: read-out: Drug uptake; in short: as §2
[19] = system: Mus musculus; assay: Antiobesity activity in B6.V/J ob/ob mouse assessed as change in lung weight at 5 mg/kg, po bid measured after 14 days (reference value: 0.143 +/- 0.013 g); assay type: functional
[20] = system: Mus musculus; assay: Antiobesity activity in B6.V/J ob/ob mouse assessed as […] at 25 mg/kg, ip measured after 12 hrs relative to vehicle-treated control; assay type: functional; details: route intraperitoneal
[21] = system: Mus musculus; assay: Antiobesity activity in B6.V/J ob/ob mouse assessed as change in kidney weight at 25 mg/kg, po bid measured after 14 days (reference value: 0.339 +/- 0.009 g); assay type: functional
[22] = system: Mus musculus; assay: Antiobesity activity in B6.V/J ob/ob mouse assessed as change in thymus weight at 50 mg/kg, po bid measured after 14 days (reference value: 0.029 +/- 0.006 g); assay type: functional
[23] = AUClast in Sprague-Dawley rat at 10 mg/kg, iv; assay type: ADME, organism-based; design: time 0 - last, dose 10 mg/kg, route intravenous; details: plasma
[24] = system: Mus musculus; assay: Antiobesity activity in B6.V/J ob/ob mouse assessed as inhibition of food intake at 12.5 mg/kg, ip measured up to 6 hrs relative to vehicle-treated control; assay type: functional; details: route intraperitoneal; in short: as §1
[25] = system: Mus musculus; assay: Antiobesity activity in B6.V/J ob/ob mouse assessed as change in gonadal adipose tissue weight at 5 mg/kg, po bid measured after 14 days (reference value: 3.599 +/- 0.155 g); assay type: functional
[26] = Clearance in Sprague-Dawley rat at 10 mg/kg, iv; assay type: ADME, organism-based; design: dose 10 mg/kg, route intravenous; details: in vivo; in short: as §2

What does the source list for `Cl.Clc1cccc(Nc2nc(Cc3ccccc3)nc3c2CCNCC3)c1`?
Activity [1]: 0.14 g; pIC50 [2]: 6.00; Activity [3]: 3.394 g; inhibition in vivo at 50 mg/kg [4]: 93.3%; inhibition in vivo at 25 mg/kg [5]: 90.2%; Activity [6]: 0.111 g; Activity [7]: 0.033 g; Activity [8]: 3.87 g; pIC50 [9]: < 5.00; pIC50 [10]: 8.52; Activity [11]: 0.329 g; Tmax [12]: 3.5 h; inhibition in vivo at 50 mg/kg [13]: 99.8%; Activity [14]: 0.143 g; inhibition in vivo at 25 mg/kg [15]: 77.8%; Activity [16]: 3.127 g; half-life [17]: 135 min; concentration at 2 h [18]: 1480 ng/mL; Activity [19]: 0.124 g; inhibition in vivo at 25 mg/kg [20]: 51.1%; Activity [21]: 0.329 g; Activity [22]: 0.04 g; AUC(0-t) [23]: 1730 ng·h/mL; inhibition in vivo at 12.5 mg/kg [24]: 71%; Activity [25]: 3.776 g; clearance [26]: 97.2 mL/min/kg
